# Experimental data reported in ChEMBL document CHEMBL4715682, “Potent trifluoromethoxy, trifluoromethylsulfonyl, trifluoromethylthio and pentafluorosulfanyl containing (1,3,4-oxadiazol-2-yl)benzamides against drug-resistant Gram-positive bacteria” (RSC Med Chem, 2020).
# Activity calls are given as the source filed them. No cut-off for these calls is given here.
# How the values were obtained:
# Staphylococcus aureus [1] = test: Antibacterial activity against methicillin-resistant Staphylococcus aureus NRS 119 assessed as inhibition of visible bacterial growth incubated for 18 to 20 hrs by CLSI method; format: functional; details: time 18-20 hrs
# How it was run: (§1)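 CLSI broth microdilution. Strains grown aerobically overnight on tryptic soy agar at 37 °C, adjusted to 0.5 McFarland and diluted in cation-adjusted Mueller–Hinton broth to about 5×10^5 CFU/mL. Compounds and control drugs serially diluted across the plate. Incubated aerobically at 37 °C for 18-20 h. MIC is the lowest concentration with no visible growth.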
# Enterococcus faecalis [2] = test: Antibacterial activity against vancomycin- resistant Enterococcus faecalis ATCC 51299 assessed as inhibition of visible bacterial growth incubated for 18 to 20 hrs by CLSI method; format: functional; details: time 18-20 hrs; how it was run: as §1
# Staphylococcus aureus [3] = test: Antibacterial activity against methicillin-sensitive Staphylococcus aureus NRS 107 assessed as inhibition of visible bacterial growth incubated for 18 to 20 hrs by CLSI method; format: functional; details: time 18-20 hrs; how it was run: as §1
# Acinetobacter baumannii = test: Antibacterial activity against Acinetobacter baumannii ATCC 19606 RW4 assessed as inhibition of visible bacterial growth at 16 ug/ml incubated for 18 to 20 hrs by CLSI method; format: functional, organism-based; details: ATCC 19606 = CIP 70.34 = JCM 6841 RW4, dose 16.0 µg/ml, time 18-20 hrs; how it was run: as §1
# [4] = Hemolytic activity in human RBC at 128 ug/ml incubated for 60 mins relative to control; format: ADME, cell-based, Erythrocyte; details: red blood cells (erythrocytes), dose 128 µg/ml, read-out: Activity
# How it was run: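 Single-donor human erythrocytes as a 5% v/v suspension in PBS. Compounds serially diluted in PBS, in triplicate, and incubated with RBCs at 37 °C for 60 min. PBS served as the negative control and Triton-X as the positive control. Samples spun at 4,000 rpm for 5 min and supernatant absorbance read at 540 nm. Percent hemolysis = 100×(sample−negative)/(positive−negative).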
# Staphylococcus aureus [5] = test: Synergistic antibacterial activity against methicillin-resistant Staphylococcus aureus ATCC 33592 assessed as fractional inhibitory concentration index in presence of methicillin by checkerboard assay; format: functional
# Staphylococcus aureus [6] = test: Antibacterial activity against methicillin-resistant Staphylococcus aureus NRS484 assessed as inhibition of visible bacterial growth incubated for 18 to 20 hrs by CLSI method; format: functional; details: time 18-20 hrs; how it was run: as §1
# [7] = tested on: Staphylococcus epidermidis; test: Antibacterial activity against Staphylococcus epidermidis NRS101 assessed as inhibition of visible bacterial growth incubated for 18 to 20 hrs by CLSI method; format: functional; details: time 18-20 hrs
# How it was run: (§2)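 Broth microdilution per CLSI. Strains grown aerobically overnight on TSA at 37 °C, suspended to 0.5 McFarland, diluted in CAMHB to about 5×10^5 CFU/mL. Agents serially diluted across plate; aerobic incubation 37 °C for 18-20 h. MIC = lowest concentration completely preventing visible growth.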
# Staphylococcus aureus [8] = test: Antibacterial activity against methicillin-resistant Staphylococcus aureus NRS384 assessed as inhibition of visible bacterial growth incubated for 18 to 20 hrs by CLSI method; format: functional; details: time 18-20 hrs; how it was run: as §1
# J774 = test: Cytotoxicity against mouse J774 cells assessed as reduction in cell viability at 32 ug/ml incubated for 24 hrs by MTS assay; format: cell-based; details: j774, 24 h, dose 32 µg/ml
# Enterococcus faecalis [9] = test: Antibacterial activity against vancomycin- resistant Enterococcus faecalis ATCC 700221 assessed as inhibition of visible bacterial growth incubated for 18 to 20 hrs by CLSI method; format: functional; details: time 18-20 hrs; how it was run: as §1
# Streptococcus pneumoniae [10] = test: Antibacterial activity against […] Streptococcus pneumoniae ATCC 700677 assessed as inhibition of visible bacterial growth incubated for 18 to 20 hrs by CLSI method; format: functional; details: time 18-20 hrs; how it was run: as §1
# Staphylococcus aureus [11] = test: Antibacterial activity against methicillin-resistant Staphylococcus aureus NRS383 assessed as inhibition of visible bacterial growth incubated for 18 to 20 hrs by CLSI method; format: functional; details: time 18-20 hrs; how it was run: as §1
# Staphylococcus aureus [12] = test: Antibacterial activity against methicillin-resistant Staphylococcus aureus ATCC 33592 assessed as inhibition of visible bacterial growth incubated for 18 to 20 hrs by CLSI method; format: functional; details: time 18-20 hrs; how it was run: as §1
# Staphylococcus aureus [13] = test: Synergistic antibacterial activity against methicillin-resistant Staphylococcus aureus ATCC 33592 assessed as fractional inhibitory concentration index in presence of linezolid by checkerboard assay; format: functional
# Staphylococcus aureus [14] = test: Antibacterial activity against methicillin-sensitive Staphylococcus aureus ATCC 6538 assessed as inhibition of visible bacterial growth incubated for 18 to 20 hrs by CLSI method; format: functional; details: time 18-20 hrs; how it was run: as §1
# Escherichia coli = test: Antibacterial activity against Escherichia coli ATCC 25404 assessed as inhibition of visible bacterial growth at 16 ug/ml incubated for 18 to 20 hrs by CLSI method; format: functional, organism-based; details: B ATCC 25404, dose 16.0 µg/ml, time 18-20 hrs; how it was run: as §1
# Caco-2 = test: Cytotoxicity against human Caco2 cells assessed as reduction in cell viability at 128 ug/ml incubated for 2 hrs by MTS assay; format: cell-based; details: caco-2, 2 h, dose 128 µg/ml
# Streptococcus pneumoniae [15] = test: Antibacterial activity against cephalosporin-resistant Streptococcus pneumoniae ATCC 51916 assessed as inhibition of visible bacterial growth incubated for 18 to 20 hrs by CLSI method; format: functional; details: time 18-20 hrs; how it was run: as §1
# Staphylococcus aureus [16] = test: Synergistic antibacterial activity against methicillin-resistant Staphylococcus aureus ATCC 33592 assessed as fractional inhibitory concentration index in presence of daptomycin by checkerboard assay; format: functional
# Staphylococcus aureus [17] = test: Antibacterial activity against Staphylococcus aureus ATCC 25923 assessed as inhibition of visible bacterial growth incubated for 18 to 20 hrs by CLSI method; format: functional; details: time 18-20 hrs; how it was run: as §1
# Staphylococcus aureus [18] = test: Antibacterial activity against vancomycin-resistant Staphylococcus aureus 12 assessed as inhibition of visible bacterial growth incubated for 18 to 20 hrs by CLSI method; format: functional; details: time 18-20 hrs; how it was run: as §1
# Staphylococcus aureus [19] = test: Synergistic antibacterial activity against methicillin-resistant Staphylococcus aureus ATCC 33592 assessed as fractional inhibitory concentration index in presence of Vancomycin; format: functional
# Staphylococcus aureus [20] = test: Antibacterial activity against methicillin-resistant Staphylococcus aureus NRS123 assessed as inhibition of visible bacterial growth incubated for 18 to 20 hrs by CLSI method; format: functional; details: time 18-20 hrs; how it was run: as §1
# Staphylococcus aureus [21] = test: Antibacterial activity against methicillin-resistant Staphylococcus aureus NRS382 assessed as inhibition of visible bacterial growth incubated for 18 to 20 hrs by CLSI method; format: functional; details: time 18-20 hrs; how it was run: as §1
# Staphylococcus aureus [22] = test: Antibacterial activity against methicillin-resistant Staphylococcus aureus ATCC 33592 assessed as reduction in bacterial count at 3 x MIC incubated upto 24 hrs by time kill analysis; format: functional; details: time hrs <=24
# How it was run: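 Time-kill assay. […] Samples taken at 0, 2, 4, 8, 12 and 24 h, serially diluted in PBS and plated on tryptic soy agar. Viable CFU/mL counted after 18-20 h at 37 °C.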
# Pseudomonas aeruginosa = test: Antibacterial activity against Pseudomonas aeruginosa ATCC 27853 assessed as inhibition of visible bacterial growth at 16 ug/ml incubated for 18 to 20 hrs by CLSI method; format: functional, organism-based; details: dose 16.0 µg/ml, time 18-20 hrs; how it was run: as §1
# Staphylococcus aureus [23] = test: Antibacterial activity against methicillin-resistant Staphylococcus aureus NRS387 assessed as inhibition of visible bacterial growth incubated for 18 to 20 hrs by CLSI method; format: functional; details: time 18-20 hrs; how it was run: as §1
# Staphylococcus aureus [24] = test: Bacteriostatic activity against methicillin-resistant Staphylococcus aureus ATCC 33592 assessed as reduction in bacterial growth incubated for 18 hrs by CLSI method; format: functional
# Staphylococcus aureus [25] = test: Antibacterial activity against methicillin-resistant Staphylococcus aureus NRS483 assessed as inhibition of visible bacterial growth incubated for 18 to 20 hrs by CLSI method; format: functional; details: time 18-20 hrs; how it was run: as §1
# Staphylococcus aureus [26] = test: Antibacterial activity against methicillin-resistant Staphylococcus aureus NRS386 assessed as inhibition of visible bacterial growth incubated for 18 to 20 hrs by CLSI method; format: functional; details: time 18-20 hrs; how it was run: as §1
# Staphylococcus aureus [27] = test: Antibacterial activity against vancomycin-resistant Staphylococcus aureus 10 assessed as inhibition of visible bacterial growth incubated for 18 to 20 hrs by CLSI method; format: functional; details: time 18-20 hrs; how it was run: as §1
# Staphylococcus aureus [28] = test: Antibacterial activity against methicillin-resistant Staphylococcus aureus NRS385 assessed as inhibition of visible bacterial growth incubated for 18 to 20 hrs by CLSI method; format: functional; details: time 18-20 hrs; how it was run: as §1
# Listeria monocytogenes = test: Antibacterial activity against Listeria monocytogenes ATCC 19111 assessed as inhibition of visible bacterial growth incubated for 18 to 20 hrs by CLSI method; format: functional; details: time 18-20 hrs; how it was run: as §2
# Staphylococcus aureus [29] = test: Bactericidal activity against methicillin-resistant Staphylococcus aureus ATCC 33592 assessed as reduction in bacterial growth incubated for 18 hrs by CLSI method; format: functional
smiles,measurement,setting,value
O=C(Nc1nnc(-c2cccs2)o1)c1ccc(OC(F)(F)F)cc1,MIC,Staphylococcus aureus [1],1 µg/mL
same,MIC,Enterococcus faecalis [2],8 µg/mL
same,MIC,Staphylococcus aureus [3],1 µg/mL
same,inhibition,Acinetobacter baumannii,inactive
same,"hemolysis at 1 h, 128 ug/ml",[4],20%
same,fractional inhibitory concentration index (FICI),Staphylococcus aureus [5],0.63
same,MIC,Staphylococcus aureus [6],0.5 µg/mL
same,MIC,[7],0.5 µg/mL
same,MIC,Staphylococcus aureus [8],0.5 µg/mL
same,Activity,J774,Non-Toxic
same,MIC,Enterococcus faecalis [9],4 µg/mL
same,MIC,Streptococcus pneumoniae [10],1 µg/mL
same,MIC,Staphylococcus aureus [11],2 µg/mL
same,MIC,Staphylococcus aureus [12],1 µg/mL
same,fractional inhibitory concentration index (FICI),Staphylococcus aureus [13],1.25
same,MIC,Staphylococcus aureus [14],1 µg/mL
same,inhibition,Escherichia coli,inactive
same,Activity,Caco-2,Non-Toxic
same,MIC,Streptococcus pneumoniae [15],2 µg/mL
same,fractional inhibitory concentration index (FICI),Staphylococcus aureus [16],0.5
same,MIC,Staphylococcus aureus [17],1 µg/mL
same,MIC,Staphylococcus aureus [18],1 µg/mL
same,fractional inhibitory concentration index (FICI),Staphylococcus aureus [19],1.06
same,MIC,Staphylococcus aureus [20],1 µg/mL
same,MIC,Staphylococcus aureus [21],1 µg/mL
same,Activity,Staphylococcus aureus [22],0.69 log10CFU/ml
same,inhibition,Pseudomonas aeruginosa,inactive
same,MIC,Staphylococcus aureus [23],2 µg/mL
same,MBC,Staphylococcus aureus [24],> 128 µg/mL
same,MIC,Staphylococcus aureus [25],1 µg/mL
same,MIC,Staphylococcus aureus [26],1 µg/mL
same,MIC,Staphylococcus aureus [27],1 µg/mL
same,MIC,Staphylococcus aureus [28],2 µg/mL
same,MIC,Listeria monocytogenes,2 µg/mL
O=C(Nc1nnc(-c2cccs2)o1)c1ccc(C(F)(F)F)cn1,MIC,Staphylococcus aureus [12],32 µg/mL
same,MIC,Staphylococcus aureus [17],64 µg/mL
CSc1ccc(C(=O)Nc2nnc(-c3cccs3)o2)cc1,MIC,Staphylococcus aureus [12],4 µg/mL
same,MIC,Staphylococcus aureus [17],4 µg/mL
O=C(Nc1nnc(-c2cccs2)o1)c1cc(C(F)(F)F)n[nH]1,MIC,Staphylococcus aureus [12],> 64 µg/mL
same,MIC,Staphylococcus aureus [17],> 64 µg/mL
CC(=O)NC[C@H]1CN(c2ccc(N3CCOCC3)c(F)c2)C(=O)O1 [LINEZOLID],MIC,Staphylococcus aureus [1],> 64 µg/mL
same,MIC,Staphylococcus aureus [3],0.5 µg/mL
same,MIC,[7],1 µg/mL
same,MIC,Staphylococcus aureus [8],1 µg/mL
same,MIC,Staphylococcus aureus [11],1 µg/mL
same,MIC,Staphylococcus aureus [14],0.5 µg/mL
same,MIC,Staphylococcus aureus [18],> 64 µg/mL
same,MIC,Staphylococcus aureus [20],1 µg/mL
same,MIC,Staphylococcus aureus [21],1 µg/mL
same,Activity,Staphylococcus aureus [22],1.7 log10CFU/ml
same,MIC,Staphylococcus aureus [23],1 µg/mL
same,MIC,Staphylococcus aureus [26],1 µg/mL
same,MBC,Staphylococcus aureus [29],> 128 µg/mL
same,MIC,Staphylococcus aureus [27],> 64 µg/mL
same,MIC,Staphylococcus aureus [28],1 µg/mL
same,MIC,Listeria monocytogenes,0.5 µg/mL
O=C(Nc1nnc(-c2cccs2)o1)c1ccc(OC(F)F)cc1,MIC,Staphylococcus aureus [12],32 µg/mL
same,MIC,Staphylococcus aureus [17],32 µg/mL
O=C(Nc1nnc(-c2cccs2)o1)c1ccc(C(F)(F)F)cc1,MIC,Staphylococcus aureus [12],2 µg/mL
same,MIC,Staphylococcus aureus [17],2 µg/mL
